Measured values from ChEMBL document CHEMBL4422628, “Discovery of first-in-class thiazole-based dual FFA1/PPARδ agonists as potential anti-diabetic agents” (Eur J Med Chem, 2019).

Columns and labels:
[1] = target: T1, Peroxisome proliferator-activated receptor delta (Homo sapiens, UniProt Q03181); test: Transactivation of GAL4-fused human PPARdelta LBD expressed in HEK293 cells after 18 hrs by luciferase reporter gene assay; type: cell-based
T1 sequence (Q03181 whole entry): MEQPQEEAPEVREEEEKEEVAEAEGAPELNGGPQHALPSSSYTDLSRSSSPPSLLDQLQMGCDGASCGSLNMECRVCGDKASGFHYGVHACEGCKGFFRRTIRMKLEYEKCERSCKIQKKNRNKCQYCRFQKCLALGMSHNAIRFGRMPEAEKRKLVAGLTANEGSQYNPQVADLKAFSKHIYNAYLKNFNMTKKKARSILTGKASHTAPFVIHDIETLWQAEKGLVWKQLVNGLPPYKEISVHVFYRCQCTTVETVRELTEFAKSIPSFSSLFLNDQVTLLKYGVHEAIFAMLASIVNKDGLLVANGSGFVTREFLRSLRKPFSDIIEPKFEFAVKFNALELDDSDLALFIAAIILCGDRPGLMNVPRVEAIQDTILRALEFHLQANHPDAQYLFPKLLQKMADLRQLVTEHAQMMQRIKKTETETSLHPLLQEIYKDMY

[2] = target: T2, Free fatty acid receptor 1 (Homo sapiens, UniProt O14842); test: Agonist activity at human FFA1 receptor expressed in CHO cells by Fluo 4-AM dye based FLIPR assay; type: cell-based
Outline: (§1)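 hFFA1-expressing CHO cells were loaded for 1 h at 37 °C with buffer containing 2.5 μg/mL Fluo 4-AM, 0.1% fatty acid-free BSA and 2.5 mmol/L probenecid. Compounds were added and calcium flux was read on FLIPR. Activity = (A–B)/(C–B)×100%, where A is the compound response, B the vehicle response and C the 10 μM γ-linolenic acid response.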

[3] = target: T2, Free fatty acid receptor 1; test: Agonist activity at human FFA1 receptor expressed in CHO cells assessed as activity percentage at 10 uM by Fluo 4-AM dye based FLIPR assay relative to control; type: cell-based; outline: as §1
[4] = target: T3, Peroxisome proliferator-activated receptor delta (Homo sapiens) (UniProt Q03181); test: Transactivation of GAL4-fused human PPARdelta LBD expressed in HEK293 cells assessed as activity percentage at 10 uM after 18 hrs by luciferase reporter gene assay relative to control; type: cell-based
T3 sequence (whole entry): T1 sequence (Q03181 whole entry)
Outline: (§2)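 HepG2 or HEK293 cells were transfected with pBIND-PPARα, -δ or -γ (GAL4 fusion). Compounds at varying concentrations were incubated for 18 h. Cells were then lysed and firefly and renilla luciferase were read by dual-luciferase assay.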

Mus musculus [5] = test: Antidiabetic activity in ob/ob mouse assessed as reduction in blood glucose AUC (0 to 120 mins) at 40 mg/kg, po administered as single dose pretreated for 30 mins followed by glucose-challenge by glucometric analysis relative to control; type: functional; parameters: scale not given: the % may be the effect or the level left
Outline: (§3)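 Male ob/ob mice (six weeks old on arrival, acclimatized one week) were fasted 12 h and randomized (n = 6/group). Each received a single oral dose in 0.5% carboxymethyl cellulose vehicle, then 3 g/kg oral glucose 30 min later. Blood glucose was measured by glucometer at −30, 0, 15, 30, 60 and 120 min. Glucose AUC0-120min was calculated, mean ± SD.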

[6] = Cmax in Sprague-Dawley rat at 3 mg/kg, po by LC-MS/MS analysis; type: ADME, organism-based; parameters: dose 3 mg/kg, route oral; details: in vivo
Mus musculus [7] = test: Antidiabetic activity in ob/ob mouse assessed as change in blood glucose AUC (0 to 120 mins) at 10 mg/kg, po administered as single dose pretreated for 30 mins followed by glucose-challenge by glucometric analysis relative to control; type: functional; outline: as §3
[8] = target: T4, Peroxisome proliferator-activated receptor gamma (Homo sapiens, UniProt P37231); test: Transactivation of GAL4-fused human PPARgamma LBD expressed in HEK293 cells after 18 hrs by luciferase reporter gene assay; type: cell-based; outline: as §2
T4 sequence (P37231 whole entry): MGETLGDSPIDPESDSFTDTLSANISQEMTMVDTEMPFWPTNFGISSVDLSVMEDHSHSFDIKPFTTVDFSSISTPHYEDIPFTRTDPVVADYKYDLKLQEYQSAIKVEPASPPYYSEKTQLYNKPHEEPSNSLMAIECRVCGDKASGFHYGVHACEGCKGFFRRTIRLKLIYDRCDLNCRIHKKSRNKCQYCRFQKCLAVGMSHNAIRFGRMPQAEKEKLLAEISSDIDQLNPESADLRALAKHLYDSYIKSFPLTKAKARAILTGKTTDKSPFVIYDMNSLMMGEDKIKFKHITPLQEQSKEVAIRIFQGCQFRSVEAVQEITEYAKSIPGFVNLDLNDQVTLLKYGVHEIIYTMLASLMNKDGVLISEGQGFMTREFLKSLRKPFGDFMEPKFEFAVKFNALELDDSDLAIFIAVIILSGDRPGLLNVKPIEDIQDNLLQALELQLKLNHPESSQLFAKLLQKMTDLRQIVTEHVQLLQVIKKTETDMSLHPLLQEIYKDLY

[9] = Clearance in Sprague-Dawley rat at 3 mg/kg, po by LC-MS/MS analysis; type: ADME, organism-based; details: in vivo
[10] = target: T5, Peroxisome proliferator-activated receptor alpha (Homo sapiens, UniProt Q07869); test: Transactivation of GAL4-fused human PPARalpha LBD expressed in HEK293 cells after 18 hrs by luciferase reporter gene assay; type: cell-based; outline: as §2
T5 sequence (Q07869 whole entry): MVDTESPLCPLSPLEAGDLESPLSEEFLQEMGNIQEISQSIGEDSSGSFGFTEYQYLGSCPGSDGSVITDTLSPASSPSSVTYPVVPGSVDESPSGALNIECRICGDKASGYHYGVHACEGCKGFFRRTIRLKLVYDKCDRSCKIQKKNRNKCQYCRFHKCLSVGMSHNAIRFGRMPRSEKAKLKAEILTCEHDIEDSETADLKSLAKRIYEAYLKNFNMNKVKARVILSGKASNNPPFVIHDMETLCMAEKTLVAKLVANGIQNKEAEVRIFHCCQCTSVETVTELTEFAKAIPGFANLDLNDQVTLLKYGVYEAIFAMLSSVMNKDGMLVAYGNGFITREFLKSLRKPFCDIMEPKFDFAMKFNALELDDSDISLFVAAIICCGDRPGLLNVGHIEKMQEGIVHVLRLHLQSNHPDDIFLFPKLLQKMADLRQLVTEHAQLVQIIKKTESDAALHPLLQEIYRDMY

[11] = AUC (0 to 24 hrs) in Sprague-Dawley rat at 3 mg/kg, po by LC-MS/MS analysis; type: ADME, organism-based; parameters: dose 3 mg/kg, time < 24 hr, route oral; details: in vivo
Mus musculus [12] = test: Antidiabetic activity in ob/ob mouse assessed as reduction in blood glucose AUC (0 to 120 mins) at 100 mg/kg, po administered as single dose pretreated for 30 mins followed by glucose-challenge by glucometric analysis relative to control; type: functional; parameters: scale not given: the % may be the effect or the level left; outline: as §3
Mus musculus [13] = test: Antidiabetic activity in ob/ob mouse assessed as reduction in blood glucose AUC (0 to 120 mins) at 30 mg/kg, po administered as single dose pretreated for 30 mins followed by glucose-challenge by glucometric analysis relative to control; type: functional; parameters: scale not given: the % may be the effect or the level left; outline: as §3
[14] = Half life in Sprague-Dawley rat at 3 mg/kg, po by LC-MS/MS analysis; type: ADME, organism-based; details: in vivo
Mus musculus [15] = test: Antidiabetic activity in po dosed ob/ob mouse assessed as reduction in blood glucose AUC (0 to 120 mins) administered as single dose pretreated for 30 mins followed by glucose-challenge by glucometric analysis; type: functional, organism-based; outline: as §3

T2 sequence (O14842 whole entry): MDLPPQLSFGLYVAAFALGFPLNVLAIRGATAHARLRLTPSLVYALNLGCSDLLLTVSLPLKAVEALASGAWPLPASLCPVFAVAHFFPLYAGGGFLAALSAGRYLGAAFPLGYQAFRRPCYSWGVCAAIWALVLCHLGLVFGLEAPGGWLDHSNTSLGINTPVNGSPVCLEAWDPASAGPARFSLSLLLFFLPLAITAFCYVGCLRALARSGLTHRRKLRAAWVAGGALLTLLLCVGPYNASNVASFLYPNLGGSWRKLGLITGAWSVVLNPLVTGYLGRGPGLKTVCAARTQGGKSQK

Row | Compound | EC50 [1] [nM] | EC50 [2] [nM] | Activity [3] [%] | Activity [4] [%] | also measured
1 | Cc1cc(OCc2sc(-c3ccc(C(F)(F)F)cc3)nc2C)ccc1OCC(=O)O | 315 | > 10000 |  |  | 
2 | O=C(O)COc1ccc(OCc2csc(-c3ccccc3)n2)cc1F | > 10000 | > 10000 | 23 | 20 | 
3 | Cc1cc(OCCCS(C)(=O)=O)cc(C)c1-c1cccc(COc2ccc3c(c2)OC[C@H]3CC(=O)O)c1 |  |  |  |  | Activity (Mus musculus [5]): 15.7%
4 | Cc1cc(OCc2sc(-c3ccccc3)nc2C)ccc1OCC(=O)O | 1650 | > 10000 | 13 |  | 
5 | Cc1cc(OCc2nnc(-c3ccccc3)s2)ccc1OCC(=O)O | > 10000 | > 10000 | 1 | 9 | 
6 | O=C(O)COc1ccc(OCc2nnc(-c3ccccc3)s2)cc1F | > 10000 | > 10000 | 19 | 4 | 
7 | COc1ccc(-c2nc(C)c(COc3ccc4c(c3)OCC4CC(=O)O)s2)cc1 (stereo not drawn) | 920 | 156 |  |  | 
8 | Cc1sc(-c2ccccc2)nc1CNc1ccc(OCC(=O)O)c(F)c1 | > 10000 | > 10000 | 42 | 12 | 
9 | [2H]C([2H])(Cc1ccc(OCc2sc(-c3ccc(C(F)(F)F)cc3)nc2C)cc1)C(=O)O | 376 | 325 |  |  | 
10 | Cc1cccc(-c2nc(C)c(COc3ccc(OCC(=O)O)c(F)c3)s2)c1 | 1160 | 247 |  |  | 
11 | Cc1nc(-c2ccc(F)cc2)sc1COc1ccc(S(=O)(=O)CC(=O)O)cc1 | > 10000 | 253 |  |  | 
12 | Cc1nc(-c2ccc(C(F)(F)F)cc2)sc1COc1ccc2c(c1)OC[C@H]2CC(=O)O | 102 | 68 |  |  | Cmax [6]: 9450 ng/mL; Activity (Mus musculus [7]): 1.1%; EC50 [8]: > 10000 nM; CL/F [9]: 0.279 mL/min/kg; EC50 [10]: > 10000 nM; AUC(0-t) at 24 h [11]: 95600 ng·h/mL; Activity (Mus musculus [12]): 10.9%; Activity (Mus musculus [13]): 6.1%; half-life [14]: 4.31 h; Activity (Mus musculus [15]): Dose-dependent effect
13 | Cc1nc(-c2cccc(F)c2)sc1COc1ccc(OCC(=O)O)c(F)c1 | 780 | 185 |  |  | 
14 | Cc1cc(OCc2csc(-c3ccccc3)n2)ccc1OCC(=O)O | > 10000 | > 10000 | 5 | 35 | 
15 | Cc1nc(-c2ccccc2)oc1COc1ccc(OCC(=O)O)c(F)c1 | 2660 | 1350 |  |  | 
16 | Cc1nc(-c2ccc(C(F)(F)F)cc2)sc1COc1ccc2c(c1)OCC2CC(=O)O (stereo not drawn) | 175 | 113 |  |  | 
17 | Cc1nc(-c2ccccc2)sc1COc1ccc(OCC(=O)O)c(F)c1 | 1320 | 374 |  |  | 
18 | [2H]C([2H])(Cc1ccc(OCc2sc(-c3ccc(F)cc3)nc2C)cc1)C(=O)O | 529 | 251 |  |  | 

Now from value to compound, other results behind:

Row | EC50 [1] [nM] | EC50 [2] [nM] | Activity [3] [%] | Activity [4] [%] | Compound | also measured
19 | > 10000 | > 10000 | 2 | 12 | Cc1cc(OCc2ncc(-c3ccccc3)o2)ccc1OCC(=O)O | 
20 | > 10000 | > 10000 | 2 | 8 | O=C(O)COc1ccc(OCc2ncc(-c3ccccc3)o2)cc1F | 
21 | 564 | 156 |  |  | Cc1ccc(-c2nc(C)c(COc3ccc(OCC(=O)O)c(F)c3)s2)cc1 | 
22 | 863 | 102 |  |  | Cc1nc(-c2ccccc2)sc1COc1ccc2c(c1)OCC2CC(=O)O (stereo not drawn) | 
23 | 306 | 79 |  |  | Cc1nc(-c2ccc(F)cc2)sc1COc1ccc2c(c1)OCC2CC(=O)O (stereo not drawn) | 
24 | 218 | 94 |  |  | Cc1ccc(-c2nc(C)c(COc3ccc4c(c3)OCC4CC(=O)O)s2)cc1 (stereo not drawn) | 
25 | > 10000 | > 10000 | 37 | 31 | Cc1sc(-c2ccccc2)nc1COc1ccc(OCC(=O)O)c(F)c1 | 
26 | 729 | 112 |  |  | Cc1nc(-c2ccc(F)cc2)sc1COc1ccc(OCC(=O)O)c(F)c1 | 
27 | 972 | 590 |  |  | [2H]C([2H])(Cc1ccc(OCc2sc(-c3ccccc3)nc2C)cc1)C(=O)O | 
28 | > 10000 | > 10000 | 6 | 3 | O=C(O)COc1ccc(OCc2nnc(-c3ccccc3)o2)cc1F | 
29 | 264 | 105 |  |  | Cc1nc(-c2ccc(Cl)cc2)sc1COc1ccc2c(c1)OCC2CC(=O)O (stereo not drawn) | 
30 | > 10000 | 370 |  |  | Cc1nc(-c2ccccc2)sc1COc1ccc(S(=O)(=O)CC(=O)O)cc1 | 
31 | > 10000 | > 10000 | 31 | 23 | O=C(O)COc1ccc(OCc2ncc(-c3ccccc3)s2)cc1F | 
32 | > 10000 | > 10000 | 15 | 11 | O=C(O)COc1ccc(OCc2nc(-c3ccccc3)cs2)cc1F | 
33 | 436 | 149 |  |  | Cc1nc(-c2ccc(C(F)(F)F)cc2)sc1COc1ccc(OCC(=O)O)c(F)c1 | 
